Seven compounds from ChEMBL document CHEMBL3085732, “Synthesis and pharmacological evaluation of aminothiazolomorphinans at the mu and kappa opioid receptors” (J Med Chem, 2013) can be followed below.

The source made the active and inactive calls.

For orientation: Emax means the size of the effect at its maximum, as opposed to the concentration needed. The EC50 is the concentration giving half of the maximal effect. One may read the IC50 as the concentration at which inhibition is half-maximal. What is called Ki is a measure of affinity in units of concentration, obtained from inhibition or displacement. Higher therefore signals lower affinity.

The target of series [1] is T1, Mu-type opioid receptor (Homo sapiens, UniProt P35372). The experiment in a line: Antagonist activity at human mu opioid receptor transfected in CHO cells assessed as inhibition of […] [35S]GTPgammaS binding after 60 mins by scintillation counting analysis relative to control. In kind it is functional, cell-based.
For series [2], the target named is T2, Kappa-type opioid receptor (Homo sapiens, UniProt P41145). Nature of the series: Agonist activity at human kappa opioid receptor transfected in CHO cells assessed as stimulation of [35S]GTPgammaS binding after 60 mins by scintillation counting analysis relative to control. In kind it is functional, cell-based. Summed up: (§1)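 Membranes from CHO cells stably expressing human KOR (15 μg protein/tube) or MOR (7.5 μg protein/tube) were incubated for 60 min at 30 °C with 12 compound concentrations, 3 μM GDP and […] [35S]GTPγS. Nonspecific binding used 10 μM GTPγS. Filtration, scintillation counting; % stimulation over basal. ≥3 experiments, triplicate.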
For orientation: Binding of GTPγS marks nucleotide exchange on a G protein.

In series [3] the target is T1, Mu-type opioid receptor. Nature of the series: Antagonist activity at human mu opioid receptor transfected in CHO cells assessed as inhibition of DAMGO-induced [35S]GTPgammaS binding after 60 mins by scintillation counting analysis relative to control. Format: functional, cell-based. An outline of the steps:
(§2)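 Membranes from CHO cells expressing human MOR (7.5 μg protein/tube) were incubated with test compound plus 200 nM DAMGO, 3 μM GDP and […] [35S]GTPγS. Incubation was 60 min at 30 °C in Tris/MgCl2/NaCl/EGTA buffer, pH 7.4. Bound label was measured by filtration and scintillation counting. At least 3 experiments, each in triplicate.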

The target in series [4] is T1, Mu-type opioid receptor. The experiment in a line: Agonist activity at human mu opioid receptor transfected in CHO cells assessed as stimulation of [35S]GTPgammaS binding after 60 mins by scintillation counting analysis relative to control. In kind it is functional, cell-based. Summed up:
as §1

Series [5] addresses T2, Kappa-type opioid receptor. The experiment in a line: Agonist activity at human kappa opioid receptor transfected in CHO cells assessed as stimulation of [35S]GTPgammaS binding after 60 mins by scintillation counting analysis. In kind it is functional, cell-based. An outline of the steps: as §1
The target of series [6] is T1, Mu-type opioid receptor. The experiment in a line: Antagonist activity at human mu opioid receptor transfected in CHO cells assessed as inhibition of DAMGO-induced [35S]GTPgammaS binding after 60 mins by scintillation counting analysis. In kind it is functional, cell-based. An outline of the steps:
as §2

The target of series [7] is T1, Mu-type opioid receptor. The experiment in a line: Agonist activity at human mu opioid receptor transfected in CHO cells assessed as stimulation of [35S]GTPgammaS binding after 60 mins by scintillation counting analysis. Format: functional, cell-based. Summed up:
as §1

Series [8] is filed under the species Homo sapiens. Nature of the series: Selectivity ratio of Ki for human delta opioid receptor to Ki for human kappa opioid receptor.
The species named for series [9] is Homo sapiens. Nature of the series: Selectivity ratio of Ki for human mu opioid receptor to Ki for human kappa opioid receptor.
Series [10] has as its target Delta-type opioid receptor (Homo sapiens, UniProt P41143). The experiment in a line: Displacement of [3H]-naltrindole from human delta opioid receptor transfected in CHO cells after 3 hrs. In kind it is cell-based. (Displacement assays read how much labelled ligand stays bound in the presence of the test substance.)
Series [11] concerns the target T2, Kappa-type opioid receptor. Nature of the series: Displacement of [3H]-U69593 from human kappa opioid receptor transfected in CHO cells after 60 mins. In kind it is cell-based.
In series [12] the target is T1, Mu-type opioid receptor. The experiment in a line: Displacement of [3H]-DAMGO from human mu opioid receptor transfected in CHO cells after 60 mins. In kind it is cell-based.
The subject of series [13] is Rattus norvegicus. Nature of the series: Toxicity in Sprague-Dawley rat assessed as suppression of intracranial self-stimulation reward function at 1 to 30 mg/kg, ip measured for 1 hr. Format: organism-based. Further details: dose 1-30 mg/kg, route intraperitoneal. As to conditions: in vivo. Summed up:
(§3)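 Male Sprague-Dawley rats with lateral hypothalamic medial forebrain bundle electrodes were given test drug i.p. in increasing doses (n=6/cohort). One series was 0–4.0 mg/kg in 20% DMSO/water; the other was 1.0–30.0 mg/kg in 0.9% saline. ICSS thresholds and maximum response rates were measured over four 15-min rate-frequency trials after baseline. Results were expressed as 100 × post/pre-treatment.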

The test system of series [14] is Rattus norvegicus. The experiment in a line: Reduction of reward potentiation effect of cocaine in ip dosed Sprague-Dawley rat assessed as blockade of cocaine-madiated reduction of intracranial self-stimulation threshold at 3 to 30 mg/kg administered for 15 mins prior to cocaine challenge measured 15 mins post dose and 1 hr post cocaine challenge. In kind it is functional, organism-based. An outline of the steps:
(§4)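 Male Sprague-Dawley rats carried medial forebrain bundle electrodes and were trained by the rate-frequency method to stable thresholds (n=6/cohort). Baseline came from three 15-min functions. Test drug was given i.p. in increasing doses: 0, 0.5, 1.0, 2.0 mg/kg, or 0, 3.0, 10.0, 30.0 mg/kg. […] Data were expressed as 100 × post/pre.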

The test system of series [15] is Rattus norvegicus. The experiment in a line: Reduction of reward potentiation effect of cocaine in ip dosed Sprague-Dawley rat assessed as blockade of cocaine-madiated reduction of intracranial self-stimulation threshold administered for 15 mins prior to cocaine challenge measured 15 mins post dose and 1 hr post cocaine challenge. Format: functional, organism-based. Summed up:
as §4

In series [16] the test system is Rattus norvegicus. The experiment in a line: Toxicity in Sprague-Dawley rat assessed as suppression of intracranial self-stimulation reward function at 4 mg/kg, ip measured over 15 to 60 mins. In kind it is organism-based. Set-up: dose 4 mg/kg, route intraperitoneal. Particulars: in vivo. Summed up: as §3
The test system of series [17] is Rattus norvegicus. The experiment in a line: Toxicity in Sprague-Dawley rat assessed as suppression of intracranial self-stimulation reward function at 0.25 to 2 mg/kg, ip measured for 1 hr. Further details: dose 0.25-2 mg/kg, route intraperitoneal. Particulars: in vivo. Format: organism-based. An outline of the steps:
as §3

T1 sequence (P35372 whole entry): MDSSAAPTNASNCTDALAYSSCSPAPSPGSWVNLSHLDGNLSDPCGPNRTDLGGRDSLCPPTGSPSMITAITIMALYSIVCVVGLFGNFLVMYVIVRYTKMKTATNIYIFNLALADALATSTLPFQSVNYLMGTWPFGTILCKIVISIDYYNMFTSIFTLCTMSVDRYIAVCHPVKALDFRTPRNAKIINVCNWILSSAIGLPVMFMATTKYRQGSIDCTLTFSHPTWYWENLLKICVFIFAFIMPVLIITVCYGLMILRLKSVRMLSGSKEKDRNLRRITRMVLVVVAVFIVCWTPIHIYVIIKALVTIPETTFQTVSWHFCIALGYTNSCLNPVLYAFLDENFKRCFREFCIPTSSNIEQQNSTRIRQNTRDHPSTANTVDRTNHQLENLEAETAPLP
Chain of Delta-type opioid receptor (P41143 whole entry): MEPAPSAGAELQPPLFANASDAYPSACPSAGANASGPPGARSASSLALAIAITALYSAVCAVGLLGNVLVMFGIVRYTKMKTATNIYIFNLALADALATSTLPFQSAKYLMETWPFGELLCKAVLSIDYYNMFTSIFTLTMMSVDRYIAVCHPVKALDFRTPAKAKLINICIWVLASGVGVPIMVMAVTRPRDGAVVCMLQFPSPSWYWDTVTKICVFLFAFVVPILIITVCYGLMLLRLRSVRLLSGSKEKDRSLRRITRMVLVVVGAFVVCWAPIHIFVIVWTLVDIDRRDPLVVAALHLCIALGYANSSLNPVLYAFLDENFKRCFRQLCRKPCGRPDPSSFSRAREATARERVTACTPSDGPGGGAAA
T2 sequence (P41145 whole entry): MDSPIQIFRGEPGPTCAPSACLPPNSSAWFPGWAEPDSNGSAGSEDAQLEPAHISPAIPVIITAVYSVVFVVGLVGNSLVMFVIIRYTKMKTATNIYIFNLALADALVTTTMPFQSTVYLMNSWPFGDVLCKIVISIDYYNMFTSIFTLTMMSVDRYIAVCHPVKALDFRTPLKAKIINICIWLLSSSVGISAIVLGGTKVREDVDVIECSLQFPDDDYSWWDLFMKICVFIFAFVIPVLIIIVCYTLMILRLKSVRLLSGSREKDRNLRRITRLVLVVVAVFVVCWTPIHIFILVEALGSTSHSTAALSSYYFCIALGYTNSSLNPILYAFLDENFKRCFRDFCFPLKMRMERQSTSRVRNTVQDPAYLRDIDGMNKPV

Regarding `COc1ccc2c(c1)[C@]13CCN(CC4CC4)[C@H](C2)[C@@H]1Cc1sc(N)nc1C3`, the Imax entry at Mu-type opioid receptor [1] was “inactive”. Moreover, the Emax in series [2] came to 140%; at Mu-type opioid receptor [4], 24%. In addition, the Imax on Mu-type opioid receptor [3] stood at 69%. Moreover, the EC50 in series [5] stood at 49 nM; on Mu-type opioid receptor [7], 39 nM. At Mu-type opioid receptor [6], the IC50 turned out to be 640 nM. In addition, the Ratio Ki in the series listed under Homo sapiens [8] turned out to be 6.8; in the series filed under Homo sapiens [9] it was 3.5. Also, the Ki came out at 13 nM in [10], 1.9 nM in series [11] and 6.7 nM at Mu-type opioid receptor [12].
Consider `COc1ccc2c(c1)[C@]13CCN(CC4CC4)[C@H](C2)[C@@H]1Cc1sc(NC(C)=O)nc1C3`, for which the Imax entry on Mu-type opioid receptor [1] is “inactive”. The results for the Emax (in series [2]; on Mu-type opioid receptor [4]) were 120% and 47%, respectively. Moreover, at Mu-type opioid receptor [3], the Imax turned out to be 60%. Also, the half-maximal effective concentration (EC50) in series [5] amounted to 140 nM; at Mu-type opioid receptor [7] it was 80 nM. At Mu-type opioid receptor [6], the IC50 turned out to be 500 nM. Besides, the Ratio Ki in the series listed under Homo sapiens [8] stood at 0.51; in the series listed under Homo sapiens [9], 0.73. Moreover, the Ki in series [10] amounted to 4.6 nM; in series [11] it was 9 nM; at Mu-type opioid receptor [12], 6.6 nM.
`Nc1nc2c(s1)C[C@H]1[C@H]3Cc4ccc(O)cc4[C@@]1(CCN3CC1CC1)C2`: the Imax on Mu-type opioid receptor [1] was 49%. In addition, the Emax in [2] is 59%. The Activity entry in the series on Rattus norvegicus [13] is on record as “Non-toxic”. In addition, the EC50 in series [5] was 0.61 nM. Further, in the series with Rattus norvegicus [14], the outcome was inactive.
`Oc1ccc2c(c1)[C@@]13CCCC[C@H]1[C@@H](C2)N(CC1CCC1)CC3` [BUTORPHAN]: the Activity entry is “Dose-dependent effect” with Rattus norvegicus [15], “Toxic” in the series on Rattus norvegicus [16] and “Non-toxic” with Rattus norvegicus [17].
In the case of `CNc1nc2c(s1)C[C@H]1[C@H]3Cc4ccc(O)cc4[C@@]1(CCN3CC1CC1)C2`, the figures for the Imax on Mu-type opioid receptor [1] and at Mu-type opioid receptor [3] were 27% and 76%, respectively. In addition, the figures for the maximal effect (Emax) (in series [2]; at Mu-type opioid receptor [4]) were 85% and 25%, respectively. Also, the half-maximal effective concentration (EC50) in series [5] turned out to be 1.3 nM; on Mu-type opioid receptor [7] it was 0.52 nM. For the same compound, the half-inhibitory concentration (IC50) on Mu-type opioid receptor [6] turned out to be 2.5 nM. Moreover, the Ratio Ki amounted to 5.1 in the series listed under Homo sapiens [8] and 1.7 in the series listed under Homo sapiens [9]. In addition, the Ki in series [10] came out at 0.43 nM; in [11], 0.084 nM; at Mu-type opioid receptor [12], 0.14 nM.
`CNc1nc2c(s1)C[C@H]1[C@H]3Cc4ccc(OC)cc4[C@@]1(CCN3CC1CC1)C2`: on Mu-type opioid receptor [1], the Imax entry was “inactive”. Besides, the Emax in series [2] came out at 140%; on Mu-type opioid receptor [4], 28%. In addition, the Imax at Mu-type opioid receptor [3] is 76%. The concentration for a half-maximal effect (EC50) in [5] stood at 97 nM; on Mu-type opioid receptor [7], 51 nM. Moreover, the half-maximal inhibitory concentration (IC50) on Mu-type opioid receptor [6] is 650 nM. The values for the Ratio Ki in the series listed under Homo sapiens [8] and in the series filed under Homo sapiens [9] were 0.44 and 2.7, respectively. In addition, the Ki was determined as 1.6 nM in series [10], 3.6 nM in series [11] and 9.6 nM at Mu-type opioid receptor [12].
As for `Nc1nc2cc3c(cc2s1)C[C@@H]1[C@@H]2CCCC[C@]32CCN1CC1CC1`, the Imax entry at Mu-type opioid receptor [1] was “inactive”.
